From article PMC12780242 (Scientific Reports, 2025)
Read-outs that look alike come from different tables or passages of the source.

How the values were obtained:
[1] = test system: gastric cancer cells; settings: preclinical studies; cited from earlier work
[2] = test system: CDT1; test: CDT1 immunohistochemistry in endoscopic tumor biopsies; assay type: in vivo, human
In short: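 Endoscopic tumor biopsies from gastric cancer patients, taken at screening and on day 2 after a single lead-in dose of pevonedistat given alone on day 1. Formalin-fixed paraffin-embedded sections stained by immunohistochemistry with a monoclonal anti-CDT1 antibody. Read-out is CDT1-positive cells.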

[3] = Phase II trials for other cancers; cited from earlier work
[4] = test system: patients with unresectable advanced or recurrent gastric cancer (AGC); test: Dose-finding cohort; assay type: in vivo, human; settings: in combination with CapeOX
In short: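 Open-label multicenter phase I with standard 3 + 3 escalation. Pevonedistat dose levels were 20, 15 and 10 mg/m2. There was a single-agent lead-in dose on day 1, then a 7-day interval. Each 3-week cycle gave oxaliplatin 130 mg/m2 on day 1, oral capecitabine 1000 mg/m2/day twice daily about 12 h apart for 14 days, and pevonedistat on days 1, 3 and 5. The DLT window ran from the first lead-in dose to day 35 or the start of cycle 2, whichever came first. The RD also weighed adverse events in later cycles.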

[5] = test system: AGC; settings: cited from earlier work
[6] = third-line or later treatment of AGC
[7] = after failure of ≥ 2 chemotherapy regimens, pivotal Phase III trials

Compound | Growth of gastric cancer cells [1] | Cullin–RING ligase substrates NRF2 and CDT1 in post-treatment tumor biopsies ([2]; in vivo) | Pevonedistat-NEDD8 adduct in post-treatment tumor biopsies ([2]; in vivo) | Patients with increased CDT1 expression ([2]; post-treatment tumor biopsy) [%] | RD of pevonedistat combined with chemotherapy [3] | Maximum tolerated dose of pevonedistat [4] [mg/m^2] | Recommended dose (RD) of pevonedistat ([4]; days 1, 3, 5 of a 3-week cycle) [mg/m^2] | Patients experiencing disease progression as their best response [5, 6] | Response rates [5, 6] | Response rates [5, 7] [%]
NS(=O)(=O)OC[C@@H]1C[C@@H](n2ccc3c(N[C@H]4CCc5ccccc54)ncnc32)C[C@@H]1O [Pevonedistat] | significantly suppresses the growth | increase | presence | 75 | 20–25 mg/m^2 | 15 | 15 | – | – | –
CCc1c2c(nc3ccc(OC(=O)N4CCC(N5CCCCC5)CC4)cc13)-c1cc3c(c(=O)n1C2)COC(=O)[C@]3(O)CC [irinotecan] | – | – | – | – | – | – | – | more than 50% | around 10% | –
Nivolumab | – | – | – | – | – | – | – | more than 50% | around 10% | ≤ 10
trifluridine/tipiracil | – | – | – | – | – | – | – | more than 50% | around 10% | ≤ 10
